{"source": "ChEMBL document CHEMBL1130424", "about": "“Stabilized analogs of thymopentin. 1. 4,5-Ketomethylene pseudopeptides” (J Med Chem, 1997)", "key": {"CCRF-CEM [1]": {"test_system": "CCRF-CEM", "experiment": "Efficacy was measured as the percentage binding to CEM cells.", "assay_type": "functional, Homo sapiens", "how_it_was_run": "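CEM T-cells, subcultured in RPMI-1640 with 20% serum and stored frozen, were set at 5×10^6 cells/0.1 mL binding buffer (RPMI-1640 with bacitracin). Unlabeled competitor was added at 10^-6–10^-3 M, then [3H]thymopentin (37 Ci/mmol, 548 000 cpm). Incubation was 25 °C for 30 min, followed by two ice-cold washes and scintillation counting. Values are means of replicates at 10^-4 and 10^-3 M.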"}, "CCRF-CEM [2]": {"test_system": "CCRF-CEM", "experiment": "Binding was measured using [3H]thymopentin was compared to the CEM cell binding assay.", "assay_type": "functional, Homo sapiens", "set-up": "unit not given here"}, "[3]": {"experiment": "Half life by HPLC methods that permitted quantitative resolution of the decrease of TP-5 and the appearance of degradation products by absorbance, heparinized mouse serum.", "assay_type": "ADME", "how_it_was_run": "(§1)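 Mouse serum was prepared from whole blood with heparin sodium or EDTA as anticoagulant. Compounds were incubated for variable times, and incubation was ended by TFA to 10% (v/v) final, then 1 h at 0 °C and protein removal by centrifugation. Half-life came from HPLC absorbance following disappearance of parent and appearance of degradation products.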"}, "[4]": {"experiment": "Half life by HPLC methods that permitted quantitative resolution of the decrease of TP-5 and the appearance of degradation products by absorbance in human heparinized serum", "assay_type": "ADME"}, "[5]": {"experiment": "Half life by HPLC methods that permitted quantitative resolution of the decrease of TP-5 and the appearance of degradation products by absorbance in EDTA-treated mouse serum", "assay_type": "ADME, organism-based", "how_it_was_run": "as §1"}, "[6]": {"experiment": "Half life by HPLC methods that permitted quantitative resolution of the decrease of TP-5 and the appearance of degradation products by absorbance in human heparinized serum; Not degraded", "assay_type": "ADME"}, "[7]": {"experiment": "Half life by HPLC methods that permitted quantitative resolution of the decrease of TP-5 and the appearance of degradation products by absorbance in heparinized mouse serum; Not degraded", "assay_type": "ADME", "how_it_was_run": "as §1"}, "[8]": {"experiment": "Half life by HPLC methods that permitted quantitative resolution of the decrease of TP-5 and the appearance of degradation products by absorbance in heparinized mouse serum.", "assay_type": "ADME", "how_it_was_run": "as §1"}, "[9]": {"experiment": "Half life by HPLC methods that permitted quantitative resolution of the decrease of TP-5 and the appearance of degradation products by absorbance, human heparinized serum", "assay_type": "ADME, cell-free"}, "[10]": {"experiment": "Half life by HPLC methods that permitted quantitative resolution of the decrease of TP-5 and the appearance of degradation products by absorbance in heparinized mouse serum", "assay_type": "functional, cell-free", "how_it_was_run": "as §1"}, "[11]": {"experiment": "Half life by HPLC methods that permitted quantitative resolution of the decrease of TP-5 and the appearance of degradation products by absorbance, heparinized mouse serum; Not degraded", "assay_type": "ADME", "how_it_was_run": "as §1"}, "[12]": {"experiment": "Half life by HPLC methods that permitted quantitative resolution of the decrease of TP-5 and the appearance of degradation products by absorbance, human heparinized serum; Not degraded", "assay_type": "ADME"}}, "data": [{"smiles": "CCCC[C@H](NC(=O)[C@@H](N)CCCN=C(N)N)C(=O)N[C@@H](CC(=O)O)C(=O)N[C@H](C(=O)C[C@H](C(=O)O)C(C)C)C(C)C", "note": "(stereo in doubt; 1h-B)", "values": [{"measurement": "Efficacy", "setting": "CCRF-CEM [1]", "result": 71}, {"measurement": "Binding", "setting": "CCRF-CEM [2]", "result": 1713}, {"measurement": "T1/2", "setting": "[3]", "result": 2.6, "unit": "min"}]}, {"smiles": "CC(C)[C@H](NC(=O)[C@H](CC(=O)O)NC(=O)[C@@H]1CCCN1C(=O)[C@@H](N)CCCN=C(N)N)C(=O)C[C@H](Cc1ccccc1)C(=O)O", "note": "(stereo in doubt; 1b-B)", "values": [{"measurement": "Efficacy", "setting": "CCRF-CEM [1]", "result": 56}, {"measurement": "Binding", "setting": "CCRF-CEM [2]", "result": 2000}]}, {"smiles": "CCCC[C@H](NC(=O)[C@@H](N)CCCN=C(N)N)C(=O)N[C@@H](CC(=O)O)C(=O)N[C@@H](C)C(=O)C[C@H](Cc1ccccc1)C(=O)O", "note": "(stereo in doubt; 1g-B)", "values": [{"measurement": "Efficacy", "setting": "CCRF-CEM [1]", "result": 71}, {"measurement": "Binding", "setting": "CCRF-CEM [2]", "result": 1715}]}, {"smiles": "CC(C)[C@H](NC(=O)[C@H](CC(=O)O)NC(=O)[C@H](CCCCN)NC(=O)[C@@H](N)CCCN=C(N)N)C(=O)C[C@H](Cc1ccccc1)C(=O)O", "note": "(stereo in doubt; 1a -A) [listing 1 of 2 here]", "values": [{"measurement": "half-life", "setting": "[4]", "result": 2, "unit": "min"}, {"measurement": "half-life", "setting": "[5]", "result": 4.9, "unit": "min"}, {"measurement": "Efficacy", "setting": "CCRF-CEM [1]", "result": 70}, {"measurement": "Binding", "setting": "CCRF-CEM [2]", "result": 1735}]}, {"smiles": "CCCC[C@@H](C(=O)N[C@@H](CC(=O)O)C(=O)N[C@H](C(=O)C[C@H](Cc1ccccc1)C(=O)O)C(C)C)N(C)C(=O)[C@@H](N)CCCN=C(N)N", "values": [{"measurement": "T1/2", "setting": "[6]", "result": "Not degraded"}, {"measurement": "T1/2", "setting": "[7]", "result": "Not degraded"}, {"measurement": "Efficacy", "setting": "CCRF-CEM [1]", "result": 37}, {"measurement": "Binding", "setting": "CCRF-CEM [2]", "result": 2356}]}, {"smiles": "CCCC[C@H](NC(=O)[C@@H](N)CCCN=C(N)N)C(=O)N[C@@H](CC(=O)O)C(=O)N[C@@H](C(C)C)C1CC(Cc2ccccc2)C(=O)O1", "note": "(stereo partly specified)", "values": [{"measurement": "Efficacy", "setting": "CCRF-CEM [1]", "result": 16}, {"measurement": "Binding", "setting": "CCRF-CEM [2]", "result": 2771}]}, {"smiles": "CCCC[C@H](NC(=O)[C@@H](N)CCCN=C(N)N)C(=O)N[C@@H](CC(=O)O)C(=O)N[C@@H](C)C(=O)C[C@H](Cc1ccccc1)C(=O)O", "note": "(stereo in doubt; 1g-A)", "values": [{"measurement": "half-life", "setting": "[5]", "result": 20, "unit": "min"}, {"measurement": "Efficacy", "setting": "CCRF-CEM [1]", "result": 73}, {"measurement": "Binding", "setting": "CCRF-CEM [2]", "result": 1677}]}, {"smiles": "CC(C)C[C@H](NC(=O)[C@@H](N)CCCN=C(N)N)C(=O)N[C@@H](CC(=O)O)C(=O)N[C@H](C(=O)C[C@H](Cc1ccccc1)C(=O)O)C(C)C", "values": [{"measurement": "Efficacy", "setting": "CCRF-CEM [1]", "result": 65}, {"measurement": "Binding", "setting": "CCRF-CEM [2]", "result": 1851}]}, {"smiles": "CC(C)[C@H](NC(=O)[C@H](CC(=O)O)NC(=O)[C@H](CCCCN)NC(=O)[C@@H](N)CCCN=C(N)N)C(=O)C[C@H](Cc1ccccc1)C(=O)O", "note": "(stereo in doubt; 1f-A)", "values": [{"measurement": "Efficacy", "setting": "CCRF-CEM [1]", "result": 54}, {"measurement": "Binding", "setting": "CCRF-CEM [2]", "result": 2044}]}, {"smiles": "CCCC[C@H](NC(=O)[C@@H](N)CCCN=C(N)N)C(=O)N[C@@H](CC(=O)O)C(=O)N[C@@H](C(C)C)C(O)C[C@H](Cc1ccccc1)C(=O)O", "note": "(stereo partly specified)", "values": [{"measurement": "Efficacy", "setting": "CCRF-CEM [1]", "result": 35}, {"measurement": "Binding", "setting": "CCRF-CEM [2]", "result": 2400}]}, {"smiles": "CC(C)[C@H](NC(=O)[C@H](CC(=O)O)NC(=O)[C@@H]1CCCN1C(=O)[C@@H](N)CCCN=C(N)N)C(=O)C[C@H](Cc1ccccc1)C(=O)O", "note": "(stereo in doubt; 1b-A)", "values": [{"measurement": "half-life", "setting": "[4]", "result": 6, "unit": "min"}, {"measurement": "half-life", "setting": "[5]", "result": 17, "unit": "min"}, {"measurement": "half-life", "setting": "[8]", "result": 4.5, "unit": "min"}, {"measurement": "Efficacy", "setting": "CCRF-CEM [1]", "result": 64}, {"measurement": "Binding", "setting": "CCRF-CEM [2]", "result": 1843}]}, {"smiles": "CC(C)[C@H](NC(=O)[C@H](CC(=O)O)NC(=O)[C@H](C)NC(=O)[C@@H](N)CCCN=C(N)N)C(=O)C[C@H](Cc1ccccc1)C(=O)O", "values": [{"measurement": "Efficacy", "setting": "CCRF-CEM [1]", "result": 67}, {"measurement": "Binding", "setting": "CCRF-CEM [2]", "result": 1780}]}, {"smiles": "CCCC[C@H](NC(=O)[C@@H](N)CCCN=C(N)N)C(=O)N[C@@H](CC(=O)O)C(=O)N[C@H](C(=O)C[C@H](Cc1ccccc1)C(=O)O)C(C)C", "note": "(stereo in doubt; 1c-B)", "values": [{"measurement": "Efficacy", "setting": "CCRF-CEM [1]", "result": 84}, {"measurement": "Binding", "setting": "CCRF-CEM [2]", "result": 1453}]}, {"smiles": "CC(C)[C@H](NC(=O)[C@H](CC(=O)O)NC(=O)[C@H](CCCCN)NC(=O)[C@@H](N)CCCN=C(N)N)C(=O)C[C@H](Cc1ccccc1)C(=O)O", "note": "(stereo in doubt; 1a-B)", "values": [{"measurement": "Efficacy", "setting": "CCRF-CEM [1]", "result": 73}, {"measurement": "Binding", "setting": "CCRF-CEM [2]", "result": 1673}]}, {"smiles": "CCCC[C@H](NC(=O)[C@@H](N)CCCN=C(N)N)C(=O)N[C@@H](CC(=O)O)C(=O)N[C@H](C(=O)C[C@H](C(=O)O)C(C)C)C(C)C", "note": "(stereo in doubt; 1h-A)", "values": [{"measurement": "Efficacy", "setting": "CCRF-CEM [1]", "result": 77}, {"measurement": "Binding", "setting": "CCRF-CEM [2]", "result": 1600}, {"measurement": "T1/2", "setting": "[3]", "result": 1.2, "unit": "min"}, {"measurement": "half-life", "setting": "[9]", "result": 2.4, "unit": "min"}]}, {"smiles": "CC(C)[C@H](NC(=O)[C@H](CC(=O)O)NC(=O)[C@H](CCCCN)NC(=O)[C@@H](N)CCCN=C(N)N)C(=O)C[C@H](Cc1ccccc1)C(=O)O", "note": "(stereo in doubt; 1a -A) [listing 2 of 2 here]", "values": [{"measurement": "T1/2", "setting": "[10]", "result": 2, "unit": "min"}]}, {"smiles": "CCCC[C@H](NC(=O)[C@@H](N)CCCN=C(N)N)C(=O)N[C@@H](CC(=O)O)C(=O)N[C@H](C(=O)C[C@H](Cc1ccccc1)C(=O)O)C(C)C", "note": "(stereo in doubt; 1c-A)", "values": [{"measurement": "half-life", "setting": "[4]", "result": 1.9, "unit": "min"}, {"measurement": "half-life", "setting": "[5]", "result": 21.1, "unit": "min"}, {"measurement": "half-life", "setting": "[8]", "result": 5.5, "unit": "min"}, {"measurement": "Efficacy", "setting": "CCRF-CEM [1]", "result": 95}, {"measurement": "Binding", "setting": "CCRF-CEM [2]", "result": 1254}]}, {"smiles": "CCCC[C@@H](C(=O)N[C@@H](CC(=O)O)C(=O)N[C@H](C(=O)C[C@H](C(=O)O)C(C)C)C(C)C)N(C)C(=O)[C@@H](N)CCCN=C(N)N", "values": [{"measurement": "T1/2", "setting": "[11]", "result": "Not degraded"}, {"measurement": "T1/2", "setting": "[12]", "result": "Not degraded"}, {"measurement": "Efficacy", "setting": "CCRF-CEM [1]", "result": 37}, {"measurement": "Binding", "setting": "CCRF-CEM [2]", "result": 2356}]}]}
